{
  "source": "ChEMBL document CHEMBL1157379",
  "about": "“Transcriptional response of Candida parapsilosis following exposure to farnesol” (2007)",
  "key": {"Candida parapsilosis [1]": {"system": "Candida parapsilosis", "assay": "Increase in PLB3 gene expression in Candida parapsilosis CLIB214 at 50 uM after 2 hrs by microarray based transcriptional profiling relative to control", "type": "functional", "procedure,_shortened": "(§1)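 Strain grown overnight in YPD at 30°C, diluted to A600 0.2 in YPD at 30°C; farnesol (40 mM methanol stock) added at 4 h (A600 0.8), final 50 μM; methanol-only control. Cells collected 2 h later for RNA. Labelled cDNA from 25 μg total RNA (Cy3/Cy5-dCTP) hybridized to 68-mer oligo arrays at 42°C ~16 h; six individual comparisons analysed statistically.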"}, "Candida parapsilosis [2]": {"system": "Candida parapsilosis", "assay": "Decrease in PCL7 gene expression in Candida parapsilosis CLIB214 at 50 uM after 2 hrs by microarray based transcriptional profiling relative to control", "type": "functional", "procedure,_shortened": "(§2)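 Strain CLIB214 grown overnight in YPD at 30°C, diluted to A600 0.2 in fresh YPD at 30°C. After 4 h (A600 0.8), farnesol (40 mM methanol stock) added to 50 μM final, or an equal methanol volume as control; cells harvested 2 h later. RNA was accepted only with a 28S/18S ratio of 1.6–2.2. Cy3/Cy5-dCTP-labelled cDNA was made from 25 μg total RNA. Hybridisation was to duplicate-spotted 68-mer oligo arrays (3,849 genes) at 42°C for about 16 h. Six individual comparisons.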"}, "Candida parapsilosis [3]": {"system": "Candida parapsilosis", "assay": "Decrease in CGD gene ortholog accession number orf19.3434 expression in Candida parapsilosis CLIB214 at 50 uM after 2 hrs by microarray based transcriptional profiling relative to control", "type": "functional", "procedure,_shortened": "(§3)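 Cells in YPD at 30°C treated with 50 μM farnesol at 4 h, with a methanol control. RNA harvested 2 h later and kept only if 28S/18S ratio was 1.6–2.2 with no degradation. 25 μg total RNA oligo-dT primed and labeled with Cy3/Cy5-dCTP. Labeled cDNA hybridized about 16 h at 42°C to duplicate-spotted 68-mer oligo arrays. Six individual comparisons analyzed statistically.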"}, "Candida parapsilosis [4]": {"system": "Candida parapsilosis", "assay": "Increase in CGD gene ortholog accession number orf19.6539 expression in Candida parapsilosis CLIB214 at 50 uM after 2 hrs by microarray based transcriptional profiling relative to control", "type": "functional", "procedure,_shortened": "as §2"}, "Candida parapsilosis [5]": {"system": "Candida parapsilosis", "assay": "Antifungal activity against Candida parapsilosis CLIB214 assessed as growth inhibition at 50 uM after 4 hrs", "type": "functional", "conditions": "CLIB214, 4 h", "procedure,_shortened": "(§4)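 C. parapsilosis CLIB214 grown overnight in YPD at 30°C, diluted to A600 0.2 in fresh YPD, grown 4 h (A600 0.8), then farnesol added at final 10, 20, 50 or 100 μM from a 40 mM methanol stock. Methanol-only controls. Growth followed by A600 or by cell counting with a particle counter.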"}, "Candida parapsilosis [6]": {"system": "Candida parapsilosis", "assay": "Decrease in ZCF23 gene expression in Candida parapsilosis CLIB214 at 50 uM after 2 hrs by microarray based transcriptional profiling relative to control", "type": "functional", "procedure,_shortened": "as §2"}, "Candida parapsilosis [7]": {"system": "Candida parapsilosis", "assay": "Increase in DOT5 gene expression in Candida parapsilosis CLIB214 at 50 uM after 2 hrs by microarray based transcriptional profiling relative to control", "type": "functional", "procedure,_shortened": "as §1"}, "Candida parapsilosis [8]": {"system": "Candida parapsilosis", "assay": "Increase in TEF1 gene expression in Candida parapsilosis CLIB214 at 50 uM after 2 hrs by microarray based transcriptional profiling relative to control", "type": "functional", "procedure,_shortened": "as §1"}, "Candida parapsilosis [9]": {"system": "Candida parapsilosis", "assay": "Increase in CGD gene ortholog accession number orf19.5847 expression in Candida parapsilosis CLIB214 at 50 uM after 2 hrs by microarray based transcriptional profiling relative to control", "type": "functional", "procedure,_shortened": "as §2"}, "Candida parapsilosis [10]": {"system": "Candida parapsilosis", "assay": "Increase in CGD gene ortholog accession number orf19.966 expression in Candida parapsilosis CLIB214 at 50 uM after 2 hrs by microarray based transcriptional profiling relative to control", "type": "functional", "procedure,_shortened": "as §1"}, "Candida parapsilosis [11]": {"system": "Candida parapsilosis", "assay": "Decrease in CGD gene ortholog accession number orf19.2328 expression in Candida parapsilosis CLIB214 at 50 uM after 2 hrs by microarray based transcriptional profiling relative to control", "type": "functional", "procedure,_shortened": "as §3"}, "Candida parapsilosis [12]": {"system": "Candida parapsilosis", "assay": "Antifungal activity against Candida parapsilosis CLIB214 assessed as growth inhibition at 50 uM added 4 hrs after […] growth within 2 hrs by cell counting method", "type": "functional, organism-based", "procedure,_shortened": "as §4"}, "Candida parapsilosis [13]": {"system": "Candida parapsilosis", "assay": "Increase in ENA2 gene expression in Candida parapsilosis CLIB214 at 50 uM after 2 hrs by microarray based transcriptional profiling relative to control", "type": "functional", "procedure,_shortened": "as §1"}, "Candida parapsilosis [14]": {"system": "Candida parapsilosis", "assay": "Increase in ACC1 gene expression in Candida parapsilosis CLIB214 at 50 uM after 2 hrs by microarray based transcriptional profiling relative to control", "type": "functional", "procedure,_shortened": "as §2"}, "Candida parapsilosis [15]": {"system": "Candida parapsilosis", "assay": "Decrease in CGD gene ortholog accession number orf19.1608 expression in Candida parapsilosis CLIB214 at 50 uM after 2 hrs by microarray based transcriptional profiling relative to control", "type": "functional", "procedure,_shortened": "as §3"}, "Candida parapsilosis [16]": {"system": "Candida parapsilosis", "assay": "Decrease in CGD gene ortholog accession number orf19.6744 expression in Candida parapsilosis CLIB214 at 50 uM after 2 hrs by microarray based transcriptional profiling relative to control", "type": "functional", "procedure,_shortened": "as §2"}, "Candida parapsilosis [17]": {"system": "Candida parapsilosis", "assay": "Antifungal activity against Candida parapsilosis CLIB214 assessed as growth inhibition at 50 uM added after 2 hrs of bacterial growth measured after 2 hrs", "type": "functional", "conditions": "Lodderomyces parapsilosis, CLIB214, 2 h", "procedure,_shortened": "(§5)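 Overnight YPD culture at 30°C diluted to A600 0.2 in YPD. Farnesol added to 50 μM final at 2, 4, 6 or 8 h of growth (A600 about 0.8 at 4 h, 2.3 at 6 h, 6 at 8 h). Growth compared with methanol controls by A600 or cell counts.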"}, "Candida parapsilosis [18]": {"system": "Candida parapsilosis", "assay": "Decrease in CGD gene ortholog accession number orf19.194 expression in Candida parapsilosis CLIB214 at 50 uM after 2 hrs by microarray based transcriptional profiling relative to control", "type": "functional", "procedure,_shortened": "as §3"}, "Candida parapsilosis [19]": {"system": "Candida parapsilosis", "assay": "Increase in CGD gene ortholog accession number orf19.1026 expression in Candida parapsilosis CLIB214 at 50 uM after 2 hrs by microarray based transcriptional profiling relative to control", "type": "functional", "procedure,_shortened": "as §2"}, "Candida parapsilosis [20]": {"system": "Candida parapsilosis", "assay": "Increase in GRP2 gene expression in Candida parapsilosis CLIB214 by RT-PCR", "type": "functional, organism-based", "procedure,_shortened": "(§6)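 Cultures in YPD at 30°C, diluted to A600 0.2; 50 μM farnesol (final) or methanol added at 4 h, RNA harvested 2 h later. RT-PCR: 95°C hot start 1 min 30 s, then 26 cycles (95°C 40 s, 55°C 2 min, 72°C 3 min), final 72°C 5 min; each gene signal normalized to ACT1.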"}, "Candida parapsilosis [21]": {"system": "Candida parapsilosis", "assay": "Increase in CGD gene ortholog accession number orf19.5963 expression in Candida parapsilosis CLIB214 at 50 uM after 2 hrs by microarray based transcriptional profiling relative to control", "type": "functional", "procedure,_shortened": "as §2"}, "Candida parapsilosis [22]": {"system": "Candida parapsilosis", "assay": "Antifungal activity against Candida parapsilosis CLIB214 assessed as induction of cell death at 50 uM added 4 hrs after […] growth after 2 hrs by colony counting method", "type": "functional", "procedure,_shortened": "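Type strain grown overnight in YPD at 30°C, diluted to A600 0.2 in YPD; farnesol (40 mM stock in methanol) added at a final 50 μM, with a methanol-only control. Viability was measured by CFU counts taken 1 h and 2 h after addition.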"}, "Candida parapsilosis [23]": {"system": "Candida parapsilosis", "assay": "Reduction in GCN3 gene expression in Candida parapsilosis CLIB214 by RT-PCR", "type": "functional", "procedure,_shortened": "as §6"}, "Candida parapsilosis [24]": {"system": "Candida parapsilosis", "assay": "Antifungal activity against Candida parapsilosis CLIB214 assessed as growth inhibition at 50 uM added after 2 hrs of bacterial growth measured after 4 hrs", "type": "functional", "conditions": "Lodderomyces parapsilosis", "procedure,_shortened": "as §5"}},
  "note": "The source made the active and inactive calls. The calls are words filed in the database; no cut-off is given here.",
  "data": [
    {"smiles": "CC(C)=CCC/C(C)=C/CC/C(C)=C/CO", "note": "[FARNESOL]", "values": [
      {"measurement": "fold change (FC)", "setting": "Candida parapsilosis [1]", "value": 1.66},
      {"measurement": "fold change (FC)", "setting": "Candida parapsilosis [2]", "value": 1.75},
      {"measurement": "fold change (FC)", "setting": "Candida parapsilosis [3]", "value": 1.8},
      {"measurement": "fold change (FC)", "setting": "Candida parapsilosis [4]", "value": 1.5},
      {"measurement": "inhibition at 50 µM", "setting": "Candida parapsilosis [5]", "value": 25.5, "unit": "%"},
      {"measurement": "fold change (FC)", "setting": "Candida parapsilosis [6]", "value": 1.97},
      {"measurement": "fold change (FC)", "setting": "Candida parapsilosis [7]", "value": 1.5},
      {"measurement": "fold change (FC)", "setting": "Candida parapsilosis [8]", "value": 1.61},
      {"measurement": "fold change (FC)", "setting": "Candida parapsilosis [9]", "value": 1.89},
      {"measurement": "fold change (FC)", "setting": "Candida parapsilosis [10]", "value": 1.6},
      {"measurement": "fold change (FC)", "setting": "Candida parapsilosis [11]", "value": 1.5},
      {"measurement": "Activity", "setting": "Candida parapsilosis [12]", "value": "Active"},
      {"measurement": "fold change (FC)", "setting": "Candida parapsilosis [13]", "value": 1.77},
      {"measurement": "fold change (FC)", "setting": "Candida parapsilosis [14]", "value": 1.59},
      {"measurement": "fold change (FC)", "setting": "Candida parapsilosis [15]", "value": 1.62},
      {"measurement": "fold change (FC)", "setting": "Candida parapsilosis [16]", "value": 1.66},
      {"measurement": "inhibition at 50 µM", "setting": "Candida parapsilosis [17]", "value": 68.5, "unit": "%"},
      {"measurement": "fold change (FC)", "setting": "Candida parapsilosis [18]", "value": 1.84},
      {"measurement": "fold change (FC)", "setting": "Candida parapsilosis [19]", "value": 1.55},
      {"measurement": "Activity", "setting": "Candida parapsilosis [20]", "value": "Active"},
      {"measurement": "fold change (FC)", "setting": "Candida parapsilosis [21]", "value": 1.68},
      {"measurement": "Activity", "setting": "Candida parapsilosis [22]", "value": 20, "unit": "%"},
      {"measurement": "fold change (FC)", "setting": "Candida parapsilosis [23]", "value": 1.54},
      {"measurement": "inhibition at 50 µM", "setting": "Candida parapsilosis [24]", "value": 71, "unit": "%"}
    ]}
  ]
}
